How the values were obtained:
Format in all cases: functional
[1] = Growth inhibition of human HCC2998 cells assessed as cell growth at 10 '-8 M after 48 hrs by sulforhodamine B assay; details: HCC 2998, 48 h, read-out: Activity
SR = experiment: Growth inhibition of human SR cells assessed as cell growth at 10 '-4 M after 48 hrs by sulforhodamine B assay; details: read-out: Activity
SF-539 [2] = experiment: Growth inhibition of human SF539 cells assessed as cell growth at 10 '-8 M after 48 hrs by sulforhodamine B assay; details: SF-539, 48 h, read-out: Activity
HOP-92 = experiment: Growth inhibition of human HOP92 cells assessed as growth inhibition at 10 uM after 48 hrs by sulforhodamine B assay; details: HOP-92, 48 h, read-out: GI
A549 = experiment: Growth inhibition of human A549 cells assessed as cell growth at 10 '-4 M after 48 hrs by sulforhodamine B assay; details: A549, 48 h, read-out: Activity
Method in brief: (§1)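 Percent growth at each of the five concentrations of the 48 h continuous-exposure NCI SRB screen. Drug stocks were in DMSO at 400× the top final concentration and diluted in medium with gentamicin. Growth was calculated as [(Ti-Tz)/(C-Tz)]×100 when Ti ≥ Tz, or [(Ti-Tz)/Tz]×100 when Ti < Tz. Tz plates were fixed at drug addition; untreated wells served as control. Absorbance was read at 515 nm.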

RXF 393 = experiment: Growth inhibition of human RXF393 cells assessed as cell growth at 10 '-7 M after 48 hrs by sulforhodamine B assay; details: RXF 393, 48 h, read-out: Activity
SF-268 = experiment: Growth inhibition of human SF268 cells assessed as cell growth at 10 '-8 M after 48 hrs by sulforhodamine B assay; details: SF-268, 48 h, read-out: Activity
OVCAR-4 = experiment: Growth inhibition of human OVCAR4 cells assessed as cell growth at 10 '-5 M after 48 hrs by sulforhodamine B assay; details: OVCAR-4, 48 h, read-out: Activity
SK-MEL-5 [3] = experiment: Growth inhibition of human SK-MEL-5 cells assessed as cell growth at 10 '-6 M after 48 hrs by sulforhodamine B assay; details: SK-MEL-5, 48 h, read-out: Activity
A498 = experiment: Growth inhibition of human A498 cells after 48 hrs by sulforhodamine B assay; details: A498, 48 h
Method in brief: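 NCI 60-cell-line five-dose screen at 0.01, 0.1, 1, 10 and 100 µM final. Cells were plated at 5,000–40,000/well and grown 24 h at 37 °C, 5% CO2, then exposed to drug continuously for 48 h. Adherent cells were fixed with cold TCA (10% final) and stained with SRB; absorbance read at 515 nm. GI50 is the concentration where [(Ti-Tz)/(C-Tz)]×100 = 50, with Tz plates fixed at drug addition.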

[4] = Growth inhibition of human EKVX cells assessed as growth inhibition at 10 uM after 48 hrs by sulforhodamine B assay; details: read-out: GI
UACC-62 = experiment: Growth inhibition of human UACC62 cells assessed as cell growth at 10 '-6 M after 48 hrs by sulforhodamine B assay; details: UACC-62, 48 h, read-out: Activity
ACHN = experiment: Growth inhibition of human ACHN cells assessed as cell growth at 10 '-5 M after 48 hrs by sulforhodamine B assay; details: read-out: Activity; method in brief: as §1
MOLT-4 = experiment: Growth inhibition of human MOLT4 cells assessed as cell growth at 10 '-4 M after 48 hrs by sulforhodamine B assay; details: MOLT-4, 48 h, read-out: Activity
SF-295 = experiment: Growth inhibition of human SF295 cells assessed as cell growth at 10 '-5 M after 48 hrs by sulforhodamine B assay; details: SF-295, 48 h, read-out: Activity
T47D = experiment: Growth inhibition of human T47D cells after 48 hrs by sulforhodamine B assay
SNB-75 = experiment: Growth inhibition of human SNB75 cells after 48 hrs by sulforhodamine B assay; details: SNB-75, 48 h, read-out: LD50 (the source's name)
SF-539 [5] = experiment: Growth inhibition of human SF539 cells assessed as cell growth at 10 '-4 M after 48 hrs by sulforhodamine B assay; details: SF-539, 48 h, read-out: Activity
Malme-3M = experiment: Growth inhibition of human MALME-3M cells assessed as cell growth at 10 '-8 M after 48 hrs by sulforhodamine B assay; details: read-out: Activity
HCT-15 = experiment: Growth inhibition of human HCT15 cells assessed as cell growth at 10 '-6 M after 48 hrs by sulforhodamine B assay; details: HCT-15, 48 h, read-out: Activity
PC-3 = experiment: Growth inhibition of human PC3 cells assessed as cell growth at 10 '-5 M after 48 hrs by sulforhodamine B assay; details: PC-3, 48 h, read-out: Activity
[6] = Growth inhibition of human EKVX cells assessed as cell growth at 10 '-8 M after 48 hrs by sulforhodamine B assay; details: read-out: Activity
COLO 205 = experiment: Growth inhibition of human COLO205 cells assessed as growth inhibition at 10 uM after 48 hrs by sulforhodamine B assay; details: COLO 205, 48 h, read-out: GI
SK-MEL-5 [7] = experiment: Growth inhibition of human SK-MEL-5 cells assessed as cell growth at 10 '-5 M after 48 hrs by sulforhodamine B assay; details: SK-MEL-5, 48 h, read-out: Activity
[8] = Growth inhibition of human EKVX cells assessed as cell growth at 10 '-5 M after 48 hrs by sulforhodamine B assay; details: read-out: Activity
CAKI-1 = experiment: Growth inhibition of human CAKI-1 cells assessed as cell growth at 10 '-5 M after 48 hrs by sulforhodamine B assay; details: CAKI-1, 48 h, read-out: Activity; method in brief: as §1
MCF7 = experiment: Growth inhibition of human MCF7 cells after 48 hrs by sulforhodamine B assay; details: MCF7, 48 h
Method in brief: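 NCI 60-cell-line five-dose screen. Cells were plated at 5,000–40,000/well by doubling time and grown 24 h at 37 °C, 5% CO2. Time-zero plates were TCA-fixed. Drug from DMSO stock was tested at 0.01, 0.1, 1, 10 and 100 µM final for 48 h continuous exposure. Read-out was SRB at 515 nm. GI50 is the concentration giving 50% reduction in net protein increase versus untreated control.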

SN12C = experiment: Growth inhibition of human SN12C cells after 48 hrs by sulforhodamine B assay
NCI-H322M = experiment: Growth inhibition of human NCI-H322M cells assessed as growth inhibition at 10 uM after 48 hrs by sulforhodamine B assay; details: read-out: GI
HOP-62 = experiment: Growth inhibition of human HOP62 cells assessed as growth inhibition at 10 uM after 48 hrs by sulforhodamine B assay; details: HOP-62, 48 h, read-out: GI
SK-MEL-5 [9] = experiment: Growth inhibition of human SK-MEL-5 cells after 48 hrs by sulforhodamine B assay; details: SK-MEL-5, 48 h
[10] = read-out: LD50 (the source's name)

`Cc1cc(=O)oc2cc(OCCn3c(C)nn(-c4ccc(Cl)cc4)c3=O)ccc12` showed a growth at 0.01 µM [1] of 95%, a growth at 100 µM (SR) of -13% and a growth at 0.01 µM (SF-539 [2]) of 102%. It also gave an inhibition of growth at 10 µM (HOP-92) of 52.6%, a growth at 100 µM (A549) of 27% and a growth at 0.1 µM (RXF 393) of 90%. The growth at 0.01 µM (SF-268) was 104%, the growth at 10 µM (OVCAR-4) was -1% and the growth at 1 µM (SK-MEL-5 [3]) was 47%. For the same compound, the GI50 (A498) was 1130 nM, the TGI (A498) was 3190 nM and the CC50 (A498; [10]) was greater than 1000 nM. For the same compound, the inhibition of growth at 10 µM [4] was 41.3%, the growth at 1 µM (UACC-62) was 61% and the growth at 10 µM (ACHN) was 35%. It also gave a growth at 100 µM (MOLT-4) of 17%, a growth at 10 µM (SF-295) of 39% and a GI50 (T47D) of 7550 nM. For the same compound, the TGI (T47D) was greater than 1000 nM, the CC50 (T47D; [10]) was greater than 1000 nM and the CC50 (SNB-75) was greater than 1000 nM. For the same compound, the growth at 100 µM (SF-539 [5]) was -12%, the growth at 0.01 µM (Malme-3M) was 105% and the growth at 1 µM (HCT-15) was 80%. It also gave a growth at 10 µM (PC-3) of 48%, a growth at 0.01 µM [6] of 96% and an inhibition of growth at 10 µM (COLO 205) of 89.4%. It also gave a growth at 10 µM (SK-MEL-5 [7]) of 13%, a growth at 10 µM [8] of 63% and a growth at 10 µM (CAKI-1) of 54%. It also gave a GI50 (MCF7) of 2700 nM, a TGI (MCF7) greater than 1000 nM and a CC50 (MCF7; [10]) greater than 1000 nM. It also gave a GI50 (SN12C) of 5540 nM, a TGI (SN12C) greater than 1000 nM and a CC50 (SN12C; [10]) greater than 1000 nM. For the same compound, the inhibition of growth at 10 µM (NCI-H322M) was 41.3%, the inhibition of growth at 10 µM (HOP-62) was 72.7% and the GI50 (SK-MEL-5 [9]) was 8480 nM. For the same compound, the TGI (SK-MEL-5 [9]) was greater than 1000 nM and the CC50 (SK-MEL-5 [9]; [10]) was greater than 1000 nM.

Reference: ChEMBL document CHEMBL2346664, “Synthesis, characterization and in vitro anticancer evaluation of novel 1,2,4-triazolin-3-one derivatives” (2013)
